Test results reported in ChEMBL document CHEMBL1133729, “Design, synthesis, and structure-activity relationships of phthalimide-phenylpiperazines: a novel series of potent and selective alpha(1)(a)-adrenergic receptor antagonists” (J Med Chem, 2000).

Legend:
D(2) dopamine receptor [1] = molecular target: T1, D(2) dopamine receptor (Homo sapiens, UniProt P14416); assay: Binding affinity towards recombinant human Dopamine receptor D2L was determined using [3H]spiperone as radioligand
In short: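 CHO-expressed human D2L membranes; [3H]spiperone, 25 °C for 120 min, pH 7.4 Tris-HCl/NaCl/EDTA buffer; haloperidol (10 μM) for nonspecific binding. Filtration, scintillation counting. IC50 by nonlinear least squares fitting; Ki by Cheng–Prusoff; mean ± SEM, three independent experiments.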

[2] = Ratio of rat aorta KB to rat prostate KB; format: functional
In short: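 Long Evans male rats (275 ± 25 g); aortic and prostate strips at 2 g resting tension in modified Krebs, 37 °C, 95% O2/5% CO2, pH 7.4, isometric recording. Cumulative NE curves (0.001–100 μM), repeated after 5 min with one of three antagonist concentrations. KB = [B]/(CR − 1) from EC50 shifts; value is aorta KB divided by prostate KB.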

[3] = molecular target: 5-hydroxytryptamine receptor 7 (Homo sapiens, UniProt P34969); assay: Binding affinity towards recombinant human 5-hydroxytryptamine 7 receptor was determined using [3H]LSD as radioligand
In short: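 Membranes were from CHO cells expressing recombinant human 5-HT7. [3H]LSD binding was run for 120 min at 37 °C in 50 mM Tris-HCl, 150 mM NaCl, 5 mM EDTA, pH 7.4, with nonspecific binding set by 5 μM 5-HT. Filtration and scintillation counting followed. Ki came from IC50 by Cheng–Prusoff, mean ± SEM of three experiments.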

D(3) dopamine receptor = D(3) dopamine receptor (Homo sapiens, UniProt P35462); assay: Binding affinity towards recombinant human Dopamine receptor D3 was determined using [3H]spiperone as radioligand
Rattus norvegicus [4] = species on record: Rattus norvegicus; assay: Antagonist dissociation equilibrium constant was tested against rat prosta contraction; format: functional
In short: (§1)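 Isolated Long Evans male rat (275 ± 25 g) abdominal aortic strips (3-4 mm wide) or prostate strips (8-10 mm x 1-2 mm), 2 g resting tension, modified Krebs at 37 °C, 95% O2/5% CO2, pH 7.4, 60 min equilibration; isometric tension.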

[5] = molecular target: T2, Alpha-1D adrenergic receptor (Homo sapiens, UniProt P25100); assay: Binding affinity towards cloned human alpha-1D adrenergic receptor was determined using [125]-HEAT as radioligand
T2 sequence (P25100 whole entry): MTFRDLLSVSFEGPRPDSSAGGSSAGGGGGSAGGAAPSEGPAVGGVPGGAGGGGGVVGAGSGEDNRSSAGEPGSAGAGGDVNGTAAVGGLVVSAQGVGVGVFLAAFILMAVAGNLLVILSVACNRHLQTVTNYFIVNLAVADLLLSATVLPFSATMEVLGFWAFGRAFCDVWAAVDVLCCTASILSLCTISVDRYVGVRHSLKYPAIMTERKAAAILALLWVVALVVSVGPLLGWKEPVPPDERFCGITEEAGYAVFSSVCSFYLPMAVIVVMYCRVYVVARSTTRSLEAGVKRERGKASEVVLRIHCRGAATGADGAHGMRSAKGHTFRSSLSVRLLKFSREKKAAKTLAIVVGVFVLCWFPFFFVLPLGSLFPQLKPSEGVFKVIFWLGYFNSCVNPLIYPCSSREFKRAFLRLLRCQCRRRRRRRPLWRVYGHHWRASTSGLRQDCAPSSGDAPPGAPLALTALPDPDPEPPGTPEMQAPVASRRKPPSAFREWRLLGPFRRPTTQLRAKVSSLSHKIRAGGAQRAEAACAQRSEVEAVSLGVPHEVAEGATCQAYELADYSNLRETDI
In short: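 Human α1a, α1b and α1d cDNAs transiently expressed in COS-1 cells (DEAE-dextran); membranes harvested 72 h post-transfection. Competition versus 50 pM [125I]HEAT (final), 0.1 pM–10 μM test compound in half-log steps, in TNE buffer pH 7.4. Membrane protein 0.1 μg (α1a, α1b) or 2.6 μg (α1d); 1 h at 25 °C. Filtration, scintillation counting; Ki = IC50/(1 + [L]/Kd). Ratios are subtype Ki over α1a Ki.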

D(2) dopamine receptor [6] = molecular target: T1, D(2) dopamine receptor; assay: Binding affinity towards recombinant human Dopamine receptor D2S was determined using [3H]spiperone as radioligand
In short: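 Recombinant human D2S in CHO cell membranes; [3H]spiperone incubated 120 min at 37 °C, buffer 50 mM Tris-HCl, 150 mM NaCl, 5 mM EDTA, pH 7.4; nonspecific with 10 μM haloperidol. Filtered, counted by scintillation. Ki via Cheng–Prusoff from fitted IC50, mean ± SEM of three experiments.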

[7] = molecular target: phenylalkylamine-sensitive L-type Ca2+ channel (Rattus norvegicus, UniProt P22002+P27732+Q02485); assay: Inhibition of [3H]nitrendipine binding to phenylalkylamine-sensitive [Ca2+] L-type channels in rat cerebral cortex at 1 uM; format: tissue-based; conditions: probe [3H]nitrendipine
Rattus norvegicus [8] = species on record: Rattus norvegicus; assay: Antagonist dissociation equilibrium constant was tested against rat aorta contraction; format: functional; in short: as §1
[9] = molecular target: Alpha-2B adrenergic receptor (Rattus norvegicus, UniProt P19328); assay: Binding affinity towards rat alpha-2B adrenergic receptor was determined using [3H]yohimbine as radioligand
In short: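 Membranes from rat kidney cortex; [3H]yohimbine binding at 25 °C for 30 min in 50 mM Tris-HCl, 150 mM NaCl, 5 mM EDTA, pH 7.4. Nonspecific binding defined with 10 μM phentolamine. Filtration, washes, scintillation counting. IC50 from nonlinear regression, Ki by Cheng–Prusoff, mean ± SEM of three independent experiments.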

[10] = molecular target: Dihydropyridine-sensitive L-type Ca2+ channel (Rattus norvegicus, UniProt P22002+P27732+Q02485); assay: Inhibition of [3H]nitrendipine binding to Dihydropyridine-sensitive L-type [Ca2+] channel in rat cerebral cortex at 1 uM; format: tissue-based; conditions: probe [3H]nitrendipine
In short: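 Rat cerebral cortex membranes as source of dihydropyridine-sensitive L-type Ca2+ channels; [3H]nitrendipine, 25 °C for 90 min, pH 7.4 Tris-HCl/NaCl/EDTA; 1 μM nifedipine for nonspecific binding. Percent inhibition at the single compound concentration given in each line; filtration, scintillation counting.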

[11] = molecular target: Histamine H1 receptor (Cavia porcellus) (UniProt P31389); assay: Compound at 1 uM was tested for the inhibition of radioligand [3H]pyrilamine binding to peripheral histamine H1 receptor in guinea pig lung
Rattus norvegicus [12] = species on record: Rattus norvegicus; assay: Displacement of [3H]-idazoxan from imidazoline receptor I-2 of rat cerebral cortex; format: tissue-based; conditions: concentration not given here
In short: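 Rat cerebral cortex membranes; [3H]idazoxan at 25 °C for 30 min in 50 mM Tris-HCl, 150 mM NaCl, 5 mM EDTA, pH 7.4; nonspecific binding with 1 μM idazoxan. Filtered, washed three to four times, scintillation counted; duplicate determinations.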

Histamine H1 receptor (Cavia porcellus), sequence (P31389 whole entry): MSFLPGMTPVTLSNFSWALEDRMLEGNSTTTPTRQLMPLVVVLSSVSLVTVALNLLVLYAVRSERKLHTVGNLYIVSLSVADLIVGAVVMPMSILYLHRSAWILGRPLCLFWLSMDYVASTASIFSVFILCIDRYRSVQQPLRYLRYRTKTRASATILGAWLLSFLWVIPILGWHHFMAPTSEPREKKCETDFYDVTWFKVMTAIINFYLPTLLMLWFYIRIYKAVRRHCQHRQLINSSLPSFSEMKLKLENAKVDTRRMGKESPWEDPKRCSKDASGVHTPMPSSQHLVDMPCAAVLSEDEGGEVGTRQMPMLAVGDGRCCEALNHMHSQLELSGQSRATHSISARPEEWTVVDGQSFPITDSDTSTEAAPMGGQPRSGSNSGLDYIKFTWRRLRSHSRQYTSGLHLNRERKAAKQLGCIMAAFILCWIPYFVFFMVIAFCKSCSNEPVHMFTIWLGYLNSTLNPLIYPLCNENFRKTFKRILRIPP
T1 sequence (P14416 whole entry): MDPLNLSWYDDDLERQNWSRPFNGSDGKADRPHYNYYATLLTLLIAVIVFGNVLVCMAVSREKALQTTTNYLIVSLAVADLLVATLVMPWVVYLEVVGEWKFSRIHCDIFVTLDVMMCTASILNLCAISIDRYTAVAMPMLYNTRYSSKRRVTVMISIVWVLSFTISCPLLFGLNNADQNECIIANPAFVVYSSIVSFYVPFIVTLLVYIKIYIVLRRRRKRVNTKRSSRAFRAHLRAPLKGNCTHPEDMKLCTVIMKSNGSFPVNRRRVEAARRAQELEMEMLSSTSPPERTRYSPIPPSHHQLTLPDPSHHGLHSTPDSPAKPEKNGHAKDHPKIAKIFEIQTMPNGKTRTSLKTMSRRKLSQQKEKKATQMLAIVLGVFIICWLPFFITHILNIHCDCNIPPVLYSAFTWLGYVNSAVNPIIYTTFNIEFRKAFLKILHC
5-hydroxytryptamine receptor 7, sequence (P34969 whole entry): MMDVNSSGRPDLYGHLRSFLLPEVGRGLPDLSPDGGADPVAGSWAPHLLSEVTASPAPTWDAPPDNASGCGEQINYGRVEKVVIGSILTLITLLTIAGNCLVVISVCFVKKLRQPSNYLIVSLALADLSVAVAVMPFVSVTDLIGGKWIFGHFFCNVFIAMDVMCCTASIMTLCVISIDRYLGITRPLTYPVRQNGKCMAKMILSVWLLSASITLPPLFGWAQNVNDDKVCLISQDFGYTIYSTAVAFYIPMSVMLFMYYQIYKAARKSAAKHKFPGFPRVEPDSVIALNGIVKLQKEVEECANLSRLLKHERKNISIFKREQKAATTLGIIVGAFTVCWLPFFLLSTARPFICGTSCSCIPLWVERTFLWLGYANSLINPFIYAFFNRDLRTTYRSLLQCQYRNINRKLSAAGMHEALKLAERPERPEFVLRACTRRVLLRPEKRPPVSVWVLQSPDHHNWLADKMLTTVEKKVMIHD
Alpha-2B adrenergic receptor, sequence (P19328 whole entry): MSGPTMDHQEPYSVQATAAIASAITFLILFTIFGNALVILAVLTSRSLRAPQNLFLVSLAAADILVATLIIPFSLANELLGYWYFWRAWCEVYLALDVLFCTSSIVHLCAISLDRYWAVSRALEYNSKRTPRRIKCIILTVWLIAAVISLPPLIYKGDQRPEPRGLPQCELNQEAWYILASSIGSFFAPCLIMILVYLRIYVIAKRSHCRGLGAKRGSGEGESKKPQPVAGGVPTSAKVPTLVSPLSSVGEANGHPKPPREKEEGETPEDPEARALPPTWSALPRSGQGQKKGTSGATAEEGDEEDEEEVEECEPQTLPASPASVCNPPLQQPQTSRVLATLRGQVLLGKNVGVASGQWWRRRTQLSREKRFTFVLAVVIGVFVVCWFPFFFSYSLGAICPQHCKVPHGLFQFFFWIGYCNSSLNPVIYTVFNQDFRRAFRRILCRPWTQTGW
D(3) dopamine receptor, sequence (P35462 whole entry): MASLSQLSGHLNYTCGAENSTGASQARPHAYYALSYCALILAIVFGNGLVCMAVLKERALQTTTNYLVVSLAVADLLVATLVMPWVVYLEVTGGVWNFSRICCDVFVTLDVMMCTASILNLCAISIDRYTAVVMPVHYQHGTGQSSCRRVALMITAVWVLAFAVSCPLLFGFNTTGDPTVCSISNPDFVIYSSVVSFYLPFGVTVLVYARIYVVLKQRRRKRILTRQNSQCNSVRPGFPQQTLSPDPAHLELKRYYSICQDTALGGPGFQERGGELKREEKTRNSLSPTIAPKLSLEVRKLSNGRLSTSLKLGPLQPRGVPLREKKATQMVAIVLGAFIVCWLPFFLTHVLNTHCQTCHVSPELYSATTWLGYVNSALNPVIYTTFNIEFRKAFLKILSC

| Compound | Ki (D(2) dopamine receptor [1]) [nM] | Ratio [2] | Ki [3] [nM] | Ki (D(3) dopamine receptor) [nM] | pKB (Rattus norvegicus [4]) | Ki [5] [nM] | Ki (D(2) dopamine receptor [6]) [nM] | inhibition at 1 µM [7] [%] | pKB (Rattus norvegicus [8]) | Ki [9] [nM] | inhibition at 1 µM [10] [%] | inhibition [11] [%] | inhibition (Rattus norvegicus [12]) [%] |
| --- | --- | --- | --- | --- | --- | --- | --- | --- | --- | --- | --- | --- | --- |
| CC(C)Oc1ccccc1N1CCN(C[C@@H](O)CNC(=O)c2ccc3c(c2)C(=O)N(c2ccc(N(C)C)cc2)C3=O)CC1 | 23 | 35.2 | 10 | 62 | 7.39 | 52 | 25 | 57 | 5.84 | 169 |  |  |  |
| Cc1ccc(N2C(=O)c3ccc(C(=O)NCCCN4CCN(c5ccccc5OC(C)C)CC4)cc3C2=O)cc1 |  |  |  |  |  | 37 |  | 69 |  |  | 53 |  |  |
| Cc1ccc(N2C(=O)c3ccc(C(=O)NC[C@H](O)CN4CCN(c5ccccc5OC(C)C)CC4)cc3C2=O)cc1 |  | 7.6 |  |  | 6.78 | 54 |  |  | 5.9 |  |  |  |  |
| CC(C)Oc1ccccc1N1CCN(C[C@@H](O)CNC(=O)c2ccc3c(c2)C(=O)N(c2cccc(F)c2)C3=O)CC1 |  | 22.6 |  |  | 7.81 | 190 |  | 81 | 6.47 |  | 67 | 69 |  |
| CCOc1ccccc1OCCN[C@H](C)Cc1ccc(OC)c(S(N)(=O)=O)c1 [TAMSULOSIN] | 13 |  | 84 | 0.28 | 9.33 | 0.18 | 78 | 20 | 10.76 | 80 | 22 | 7 | 64 |
| CC(C)Oc1ccccc1N1CCN(CCCNC(=O)c2ccc3c(c2)C(=O)N(c2cccc(F)c2)C3=O)CC1 |  |  |  |  |  | 22 |  | 72 |  |  | 76 | 75 | 66 |
| COc1ccc(N2C(=O)c3ccc(C(=O)NCCCN4CCN(c5ccccc5OC(C)C)CC4)cc3C2=O)cc1 |  |  |  |  |  | 16 |  |  |  |  |  |  |  |
